Test results reported in ChEMBL document CHEMBL1141864, “Structure-activity relationships in 1,4-benzodioxan-related compounds. 8.(1) {2-[2-(4-chlorobenzyloxy)phenoxy]ethyl}-[2-(2,6-dimethoxyphenoxy)ethyl]amine (clopenphendioxan) as a tool to highlight the involvement of alpha1D- and alpha1B-adrenoreceptor subtypes in the regulation of human PC-3 …” (J Med Chem, 2005).
Activity calls are given as the source filed them. The rule behind the calls is not given here.

How the values were obtained:
[1] = target: T1, Alpha-1B adrenergic receptor (Rattus norvegicus) (UniProt P15823); assay: ADRA1B blocking activity assessed by antagonism of (-)-phenylephrine induced contractions on isolated rat spleen; assay type: functional, tissue-based
T1 sequence (whole entry): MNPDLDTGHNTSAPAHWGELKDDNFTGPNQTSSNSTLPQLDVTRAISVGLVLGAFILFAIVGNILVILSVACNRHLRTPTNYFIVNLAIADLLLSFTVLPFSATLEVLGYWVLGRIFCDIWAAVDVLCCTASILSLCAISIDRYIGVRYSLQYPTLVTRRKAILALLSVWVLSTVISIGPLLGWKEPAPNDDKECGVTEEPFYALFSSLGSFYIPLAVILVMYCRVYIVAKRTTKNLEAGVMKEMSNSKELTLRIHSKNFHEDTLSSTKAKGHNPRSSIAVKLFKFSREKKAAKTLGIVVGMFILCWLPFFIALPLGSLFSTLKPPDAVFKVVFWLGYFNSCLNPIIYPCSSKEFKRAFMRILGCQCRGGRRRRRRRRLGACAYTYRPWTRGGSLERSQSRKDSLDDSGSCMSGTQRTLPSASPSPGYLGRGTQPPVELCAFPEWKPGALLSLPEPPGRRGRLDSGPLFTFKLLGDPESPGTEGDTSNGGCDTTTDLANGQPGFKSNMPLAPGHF
Outline: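 Isolated rat tissue: each antagonist concentration tested four times over 0.01–1 μM; pK_B calculated by van Rossum method from shifts of (-)-noradrenaline contraction curves (vas deferens, α1A; thoracic aorta, α1D) or (-)-phenylephrine contraction curves (spleen, α1B).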

[2] = target: T2, Alpha-1D adrenergic receptor (Homo sapiens, UniProt P25100); assay: Displacement of [3H]prazosin from cloned human ADRA1D expressed in CHO cells; assay type: cell-based
T2 sequence (P25100 whole entry): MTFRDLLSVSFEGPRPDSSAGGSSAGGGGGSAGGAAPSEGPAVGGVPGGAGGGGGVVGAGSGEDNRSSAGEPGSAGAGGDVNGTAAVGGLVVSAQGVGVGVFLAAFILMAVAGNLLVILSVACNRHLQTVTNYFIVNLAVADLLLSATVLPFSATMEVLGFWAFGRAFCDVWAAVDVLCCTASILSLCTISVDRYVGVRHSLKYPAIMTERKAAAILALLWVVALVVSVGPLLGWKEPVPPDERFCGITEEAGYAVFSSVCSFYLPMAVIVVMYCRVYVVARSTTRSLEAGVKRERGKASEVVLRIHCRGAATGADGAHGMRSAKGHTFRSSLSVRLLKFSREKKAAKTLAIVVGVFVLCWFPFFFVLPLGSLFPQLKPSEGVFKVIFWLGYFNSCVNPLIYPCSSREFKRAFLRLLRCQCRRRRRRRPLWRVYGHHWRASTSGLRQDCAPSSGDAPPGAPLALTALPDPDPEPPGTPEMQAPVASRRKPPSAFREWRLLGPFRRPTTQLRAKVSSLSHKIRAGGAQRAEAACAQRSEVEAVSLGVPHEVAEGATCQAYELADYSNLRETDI

[3] = target: T3, 5-hydroxytryptamine receptor 1A (Homo sapiens) (UniProt P08908); assay: Agonist efficacy towards cloned human 5HT1A receptor by [35SGTP]gammaS binding in HeLa cells; assay type: cell-based
T3 sequence (whole entry): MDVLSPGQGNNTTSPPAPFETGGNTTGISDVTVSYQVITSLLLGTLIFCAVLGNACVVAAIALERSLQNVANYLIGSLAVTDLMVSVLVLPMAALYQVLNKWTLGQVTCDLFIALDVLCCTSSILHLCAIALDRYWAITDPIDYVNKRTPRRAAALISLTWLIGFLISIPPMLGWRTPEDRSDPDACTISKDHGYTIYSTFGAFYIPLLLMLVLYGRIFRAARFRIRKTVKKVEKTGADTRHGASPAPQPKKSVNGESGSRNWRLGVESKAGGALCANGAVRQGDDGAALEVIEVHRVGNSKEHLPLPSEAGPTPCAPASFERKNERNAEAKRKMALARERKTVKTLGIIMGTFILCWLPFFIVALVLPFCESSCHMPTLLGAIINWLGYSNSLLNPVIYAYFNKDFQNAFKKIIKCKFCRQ

[4] = tested on: PC-3; assay: Inhibition of NE-induced increase of PC3 cell proliferation using ELISA BrdU; assay type: functional, cell-based; conditions: Homo sapiens
Outline: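 PC-3 cells (7×10^4/well) plated 24 h, then given noradrenaline (0–50 μM) alone or with antagonist (1 μM, or 0.5 μM for one compound) for 16 h. BrdU added for the last 4 h and read by colorimetric ELISA as % growth; mean ± SD of three experiments.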

[5] = target: T3, 5-hydroxytryptamine receptor 1A (Homo sapiens); assay: Maximum response towards cloned human 5HT1A receptor

Row | Structure (SMILES) | pKb [1] | Ki [2] [nM] | pD2 [3] | Activity [4] | %max [5] [%]
1 | COc1cccc(OC)c1OCCNCCOc1ccccc1OCc1ccccc1[N+](=O)[O-] | 8.56 | 0.912 |  |  | 
2 | COc1cccc(OC)c1OCCNCCOc1ccccc1OCc1ccc(Cl)cc1 [CLOPENPHENDIOXAN] | 8.06 | 0.0316 | 6.98 | Active | 60
3 | COc1cccc(COc2ccccc2OCCNCCOc2c(OC)cccc2OC)c1 | 8.31 | 0.316 |  |  | 
4 | COc1cccc(OC)c1OCCNCCOc1ccccc1OCc1cccc(Cl)c1 | 7.93 | 0.0501 | 7.15 |  | 67.1
5 | COc1ccccc1COc1ccccc1OCCNCCOc1c(OC)cccc1OC | 8.13 | 2 |  |  | 
6 | COc1cccc(OC)c1OCCNCCOc1ccccc1OCc1ccc(C)cc1 | 8.43 | 0.0631 |  |  | 
7 | COc1cccc(OC)c1OCCNCCOc1ccccc1OCc1ccccc1 | 8.3 | 0.0676 | 7.11 | Active | 45.7
8 | COc1cccc(OC)c1OCCNCCOc1ccccc1OCc1ccccc1Cl | 7.52 | 0.251 | 7.31 |  | 74.4
9 | COc1ccc(COc2ccccc2OCCNCCOc2c(OC)cccc2OC)cc1 | 9.51 | 0.1 | 7.92 |  | 21.6
10 | COc1cccc(OC)c1OCCNCCOc1ccccc1OCc1ccccc1C | 7.67 | 0.126 | 6.96 |  | 75.6
11 | COc1cccc(OC)c1OCCNCCOc1ccccc1OCc1cccc(C)c1 | 8.2 | 0.2 |  |  | 
12 | COc1cccc(OC)c1OCCNCCOc1ccccc1OCc1cccc([N+](=O)[O-])c1 | 8.74 | 0.0631 | 7.16 |  | 44.4
13 | COc1cccc(OC)c1OCCNCCOc1ccccc1OCc1ccc([N+](=O)[O-])cc1 | 9.02 | 0.0501 | 6.15 |  | 79.1
